Assay [1] has as its target T1, Dopamine beta-hydroxylase (Bos taurus) (UniProt P15101).
T1 sequence (whole entry): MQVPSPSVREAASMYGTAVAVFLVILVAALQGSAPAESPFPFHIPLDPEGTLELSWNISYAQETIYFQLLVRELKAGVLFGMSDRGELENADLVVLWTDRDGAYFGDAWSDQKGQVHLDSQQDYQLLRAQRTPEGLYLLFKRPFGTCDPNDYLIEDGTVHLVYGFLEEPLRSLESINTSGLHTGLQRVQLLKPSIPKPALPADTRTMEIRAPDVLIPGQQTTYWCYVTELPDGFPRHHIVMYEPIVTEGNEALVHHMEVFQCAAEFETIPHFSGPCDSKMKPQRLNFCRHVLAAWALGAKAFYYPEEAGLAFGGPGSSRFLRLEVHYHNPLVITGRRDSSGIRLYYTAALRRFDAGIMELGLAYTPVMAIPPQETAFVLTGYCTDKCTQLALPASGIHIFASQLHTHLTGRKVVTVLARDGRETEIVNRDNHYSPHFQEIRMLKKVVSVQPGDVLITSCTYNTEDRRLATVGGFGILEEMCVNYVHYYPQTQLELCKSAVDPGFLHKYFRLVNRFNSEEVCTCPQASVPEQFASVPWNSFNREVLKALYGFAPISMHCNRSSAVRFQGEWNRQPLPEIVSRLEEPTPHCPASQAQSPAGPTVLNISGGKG
In words: Kinact value is determined from a plot of log(percent enzyme activity remaining) vs times. Put shortly: (§1)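 Homogeneous bovine DBH (specific activity 30-42 units/mg at pH 5.0) was used in 50 mM sodium acetate at pH 5.0 and ionic strength 0.2, with 1 mg/mL catalase, 10 μM Cu²⁺ and 10 mM ascorbic acid at 37 °C. O₂ was held at 0.24 mM, so kinact values are apparent. kinact(observed) came from log % activity remaining vs time. KI and kinact came from 1/kinact(obs) vs 1/[inhibitor] plots using at least four inhibitor concentrations. Values are mean ± SEM.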

Assay [2] addresses T2, Dopamine beta-hydroxylase (Bos taurus, UniProt P15101).
T2 sequence (P15101 whole entry): T1 sequence (whole entry)
In words: KI value was determined from plots of 1/kinact(observed) vs 1/[inhibitor]. In short, it runs like this:
as §1

The target in assay [3] is T2, Dopamine beta-hydroxylase. The assay can be described thus: KI value was determined from plots of 1/kinact(observed) vs 1/[inhibitor]; e denotes 'Minimal time dependent inactivation'. Put shortly:
as §1

Assay [4] concerns the target T1, Dopamine beta-hydroxylase (Bos taurus). The assay can be described thus: Kinact value is determined from a plot of log(percent enzyme activity remaining) vs times; e denotes 'Minimal time dependent inactivation'. In short, it runs like this: as §1
Assay [5] has the same target. The assay can be described thus: Kis value for the affinity towards homogenous bovine dopamine beta-hydroxylase (DBH). In short, it runs like this: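 Competitive inhibition constant was measured against tyramine substrate without fumarate, using homogeneous bovine DBH (30-42 units/mg at pH 5.0). Conditions were pH 5.0, ionic strength 0.2, 50 mM sodium acetate, 1 mg/mL catalase, 10 μM Cu²⁺, 10 mM ascorbate and 37 °C. Kis was obtained by kinetic fitting and is reported as mean ± SEM.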

For assay [6] the target is unchanged. The assay can be described thus: Kinact value is determined from a plot of log(percent enzyme activity remaining) vs times; Apparent values at pH 5.0, 0.24 mM O2.
For assay [7], the target named is T2, Dopamine beta-hydroxylase. In words: KI value was determined from plots of 1/kinact(observed) vs 1/[inhibitor]; Apparent values at pH 5.0, 0.24 mM O2.

The structures appear in SMILES notation. Calls of active or inactive are those of the source. The calls are words filed in the database; no cut-off is given here.

Take `C=C(CN)c1cccs1`: the K inact in assay [1] worked out at 0.124 min⁻¹.
On to `C#CC(CN)c1ccc(O)cc1` (stereo in doubt; (+\-)3) [listing 1 of 2 here], for which the Ki in assay [2] turned out to be 15.7 µM.
Turning to `C=CC(CN)c1cccc(O)c1` (centres undefined), the Ki result in assay [3] was “Inactive”. Further, the K inact entry in assay [4] was “inactive”. Also, the Kis in assay [5] came to 1270 µM.
In assay [1], `C#CC(CN)c1ccc(O)cc1` (single isomer, unassigned; (-)) [listing 1 of 2 here] returned a K inact of 0.184 min⁻¹. Further, the Kis in assay [5] came out at 33.9 µM.
For `C#CC(CN)c1cccc(O)c1` (centres undefined), in assay [3], the Ki result was “Inactive”. For the same compound, the K inact result in assay [4] was “inactive”. Further, the Kis in assay [5] came to 190 µM.
Turning to `C#CC(CN)c1ccc(O)cc1` (single isomer, unassigned; (-)) [listing 2 of 2 here], in assay [2], the Ki was 57 µM.
For the compound `C#CC(CN)c1ccc(O)cc1` (stereo in doubt; (+)3) [listing 1 of 2 here], the K inact result in assay [4] is “inactive”. The same compound had a Kis in assay [5] of 7.9 µM.
For the compound `C=C(CN)c1ccc(O)cc1`, the K inact in assay [6] worked out at 0.81 min⁻¹. In addition, in assay [7], the Ki was 520 µM.
On to `C#CC(CN)c1ccc(O)cc1` (stereo in doubt; (+)3) [listing 2 of 2 here], for which the Ki result in assay [3] is recorded as “Inactive”.
With `C#CC(CN)c1ccc(O)cc1` (stereo in doubt; (+\-)3) [listing 2 of 2 here], the K inact in assay [1] came to 0.023 min⁻¹. For the same compound, the Kis in assay [5] worked out at 13.6 µM.
With `C=CC(CN)c1ccc(O)cc1` (centres undefined), the Ki result in assay [3] was “Inactive”. Moreover, the K inact result in assay [4] was “inactive”. Further, in assay [5], the Kis is 82 µM.
The like results for `C=CC(CN)c1ccccc1` (centres undefined) were, in that order, “Inactive”, “inactive” and 670 µM.
The like results for `C#CC(CN)c1ccccc1` (centres undefined) were, in that order, “Inactive”, “inactive” and 160 µM.
The compound `Oc1ccc(CC2CC2)cc1` yielded a K inact in assay [1] of 1.8 min⁻¹. In addition, the Ki in assay [2] is 12000 µM.
